Source: ChEMBL document CHEMBL1132994, “Synthesis and anticonvulsant and neurotoxic properties of substituted N-phenyl derivatives of the phthalimide pharmacophore” (J Med Chem, 2000)
Where “and” joins values, the source holds several entries; their conditions need not be identical. Equal values may be shown once. Calls of active or inactive are those of the source. The calls are words filed in the database; no cut-off is given here.

Key:
Mus musculus [1] = test: Anticonvulsant activity in mice through seizures induced by sc pentylenetetrazole (intraperitoneal administration at a concentration of 300 mg/kg after 30 min; active; type: functional, organism-based; design: dose 300 mg/kg
Mus musculus [2] = organism: Mus musculus; test: Current response was measured from -90 mV depolarizing voltage steps at 100 uM concentration on 5 N1E-115 neuroblastoma cells.; type: functional
Method in brief: (§1)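 Differentiated N1E-115 cells (3-5 days in 2.5% FCS, 2% DMSO), whole-cell clamped at -70 mV at room temperature. Bath had Cd2+ and TEA to block Ca2+ and K+ channels. Na+ currents evoked by steps from -80 to +60 mV after 90 ms prepulses to -90 or -60 mV, measured 1-2 min into compound exposure; reported as % of control.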

Mus musculus [3] = organism: Mus musculus; test: Current response was measured on 1 uM GABA at 100 uM concentration on 10 isolated mouse cortical neurons.; type: functional
Mus musculus [4] = test: Neurotoxicity determined by rotarod test after intraperitoneal administration at a concentration of 300 mg/kg after 4 hours; Inactive; type: functional, organism-based; design: dose 300 mg/kg
Mus musculus [5] = test: Neurotoxicity by rotarod test after intraperitoneal administration at a concentration of 300 mg/kg after 30 minutes; Inactive; type: functional, organism-based; design: dose 300 mg/kg
Rattus norvegicus [6] = test: Anticonvulsant activity was measured in rats through seizures induced by maximal electroshock (MES) tests by oral administration of drug after 2 hours.; type: functional
Method in brief: (§2)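 Rats given a single oral dose of 30 or 50 mg/kg, depending on compound; MES protection scored at 15, 30, 60, 120 and 240 min. Activity graded by fraction of animals protected (0-25%, 25-50%, 50-75%, 75-100%); neurotoxicity monitored at the same time points.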

Rattus norvegicus [7] = test: Anticonvulsant activity was measured in rats through seizures induced by maximal electroshock (MES) tests by oral administration of drug after 15 minutes.; type: functional; method in brief: as §2
Mus musculus [8] = test: Anticonvulsant activity in mice through seizures induced by subcutaneous pentylenetetrazole (scPTZ) tests after ip administration at a concentration of 300 mg/kg after 4 hours; active; type: functional, organism-based; design: dose 300 mg/kg
Rattus norvegicus [9] = test: (§3) Toxicity screening in rats dosed orally with the compound; No toxicity; type: organism-based; conditions: in vivo, po
Mus musculus [10] = test: Anticonvulsant activity in mice through seizures induced by maximal electroshock (MES) tests after ip administration at a concentration of 100 mg/kg after 30 min; active; type: functional, organism-based; design: dose 100 mg/kg
Mus musculus [11] = test: Anticonvulsant activity in mice through seizures induced by maximal electroshock (MES) tests after ip administration at a concentration of 300 mg/kg after 4 hours; Inactive; type: functional, organism-based; design: dose 300 mg/kg
[12] = dose eliciting minimal neurological toxicity in 50% of animals.; type: organism-based; conditions: rat, in vivo
Rattus norvegicus [13] = test: Effective dose required to assure anticonvulsant protection in 50% of rats dosed orally by MES test.; type: functional; conditions: po
Method in brief: (§4)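 Rats dosed orally; ED50 is the dose giving anticonvulsant protection in 50% of animals in the MES or scPtz test. TD50 is the minimal neurotoxic dose in 50% of animals. Time to peak effect was also determined.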

Rattus norvegicus [14] = test: Anticonvulsant activity was measured in rats through seizures induced by maximal electroshock (MES) tests by oral administration of drug after 1 hour.; type: functional; method in brief: as §2
Mus musculus [15] = organism: Mus musculus; test: Current response was measured on 1 uM GABA at 30 uM concentration on 6 isolated mouse cortical neurons.; type: functional
Mus musculus [16] = organism: Mus musculus; test: Current response was measured from -60 mV depolarizing voltage steps at 100 uM concentration on 3 N1E-115 neuroblastoma cells.; type: functional; method in brief: as §1
Mus musculus [17] = organism: Mus musculus; test: Current response was measured on 100 uM kainate at 100 uM concentration on 7 isolated mouse cortical neurons.; type: functional
Method in brief: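 Cultured mouse fetal cortical neurons, whole-cell clamped at -60 mV and 23 °C. Bath had 1 µM glycine, 10 µM picrotoxin, strychnine and tetrodotoxin. Currents evoked by 100 µM kainate pulses with and without 100 µM compound via rapid perfusion; expressed as % of control, mean ± SEM, Student's t-test.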

Rattus norvegicus [18] = test: Anticonvulsant activity was measured in rats through seizures induced by maximal electroshock (MES) tests by oral administration of drug after 4 hours.; type: functional; method in brief: as §2
Rattus norvegicus [19] = test: Anticonvulsant activity was measured in rats through seizures induced by maximal electroshock (MES) tests by oral administration of drug after 30 minutes.; type: functional; method in brief: as §2
Mus musculus [20] = organism: Mus musculus; test: Current response was measured on 1 uM GABA at 10 uM concentration on 5 isolated mouse cortical neurons.; type: functional
Rattus norvegicus [21] = test: Effective dose required to assure anticonvulsant protection in 50% of rats dosed orally by scPTZ test.; type: functional; conditions: po; method in brief: as §4
Rattus norvegicus [22] = test: as §3; type: functional, organism-based
Method in brief: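 Rats given a single oral dose of 30 or 50 mg/kg, depending on compound. Minimal neurotoxicity was scored at 15, 30, 60, 120 and 240 min after dosing, alongside the MES test. Scores are graded by the percentage of animals affected.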

Mus musculus [23] = test: Neurotoxicity by rotarod test after intraperitoneal administration at a concentration of 300 mg/kg after 4 hours; Active; type: functional, organism-based; design: dose 300 mg/kg
Rattus norvegicus [24] = test: Anticonvulsant activity was measured in rats through seizures induced by maximal electroshock (MES) tests by oral administration of drug at a concentration of 30 mg/kg after 2 hours.; type: functional; method in brief: as §2
Mus musculus [25] = test: Neurotoxicity by rotarod test after intraperitoneal administration at a concentration of 300 mg/kg after 30 minutes; Active; type: functional, organism-based; design: dose 300 mg/kg
Mus musculus [26] = test: Anticonvulsant activity in mice through seizures induced by sc pentylenetetrazole (intraperitoneal administration at a concentration of 300 mg/kg after 4 hours; Inactive; type: functional, organism-based; design: dose 300 mg/kg
Rattus norvegicus [27] = test: Anticonvulsant activity was measured in rats through seizures induced by maximal electroshock (MES) tests by oral administration of drug at a concentration of 30 mg/kg after 30 minutes.; type: functional; method in brief: as §2
Mus musculus [28] = test: Anticonvulsant activity in mice through seizures induced by maximal electroshock (MES) tests after ip administration at a concentration of 100 mg/kg after 30 min; Active; type: functional, organism-based; design: dose 100 mg/kg
Rattus norvegicus [29] = test: Anticonvulsant activity was measured in rats through seizures induced by maximal electroshock (MES) tests by oral administration of drug at a concentration of 30 mg/kg after 15 minutes.; type: functional; method in brief: as §2
Mus musculus [30] = test: Anticonvulsant activity in mice through seizures induced by subcutaneous pentylenetetrazole (scPTZ) tests after ip administration at a concentration of 300 mg/kg after 30 min; Active; type: functional, organism-based; design: dose 300 mg/kg
Rattus norvegicus [31] = test: Anticonvulsant activity in rats through seizures induced by maximal electroshock (MES) tests after oral administration at a concentration of 30 mg/kg after 1 hour.; type: functional; method in brief: as §2
Mus musculus [32] = test: Anticonvulsant activity in mice through seizures induced by maximal electroshock (MES) tests after ip administration at a concentration of 300 mg/kg after 4 hours; Active; type: functional, organism-based; design: dose 300 mg/kg

Nc1ccc(N2C(=O)c3ccccc3C2=O)c(Cl)c1
Activity (Mus musculus [1]): Active | Response (Mus musculus [2]): 62% | Response (Mus musculus [3]): 118% | Activity (Mus musculus [4]): inactive | Activity (Mus musculus [5]): inactive | Activity in animals (Rattus norvegicus [6]): 100% | Activity in animals (Rattus norvegicus [7]): 75% | Activity (Mus musculus [8]): Active | Toxicity (Rattus norvegicus [9]): No toxicity | Activity (Mus musculus [10]): Active | Activity (Mus musculus [11]): inactive | TD50 [12]: > 500 mg/kg | ED50 (Rattus norvegicus [13]): 5.7 mg/kg | Activity in animals (Rattus norvegicus [14]): 100% | Response (Mus musculus [15]): 142% | Response (Mus musculus [16]): 49% | Response (Mus musculus [17]): 74% | Activity in animals (Rattus norvegicus [18]): 100% | Activity in animals (Rattus norvegicus [19]): 100% | Response (Mus musculus [20]): 174% and 99% | ED50 (Rattus norvegicus [21]): > 250 mg/kg

Nc1cccc(N2C(=O)c3ccccc3C2=O)c1
Toxicity (Rattus norvegicus [22]): Not toxic | Activity (Mus musculus [23]): Active | Activity in animals (Rattus norvegicus [24]): 75% | Activity (Mus musculus [25]): Active | Activity (Mus musculus [26]): inactive | Activity in animals (Rattus norvegicus [27]): 100% | Activity (Mus musculus [28]): Active | Activity in animals (Rattus norvegicus [29]): 50% | Activity (Mus musculus [30]): Active | Activity in animals (Rattus norvegicus [18]): 100% | Activity in animals (Rattus norvegicus [31]): 75% | Activity (Mus musculus [32]): Active
